Values belong to the compound of their own block, whether it stands above or below them. The source made the active and inactive calls. No cut-off for these calls is given here.
Assays:
MDA-MB-231 [1] = assay: Antimetastatic activity against human MDA-MB-231 cells xenografted in mouse assessed as reduction in lymph node infiltrates at 10 mg/kg, iv administered 3 times per week measured 3 times per week starting at day 12 by hematoxylin and eosin staining based assay; assay type: functional, organism-based
How it was run: (§1)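 Female SCID/Beige mice inoculated with 2 x 10^6 MDA-MB-231 cells in HBSS:Matrigel (1:1) into third mammary fat pad under ketamine/xylazine. Test agent 30 mg/kg ip twice daily (12 h apart) in PEG400/H2O 70:30, or paclitaxel 10 mg/kg iv three times weekly; 10 mice/group. Tumors measured three times weekly from day 12; lungs and lymph nodes excised, formalin-fixed, nodes H&E-scored (mean ± SEM).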

[2] = Toxicity in SCID/beige mouse xenografted with human MDA-MB-231 cells assessed as body weight gain at 10 mg/kg, iv administered 3 times per week measured 3 times per week starting at day 12; assay type: organism-based; conditions: in vivo
MDA-MB-231 [3] = assay: Antimetastatic activity against human MDA-MB-231 cells xenografted in mouse assessed as reduction in lung metastasis at 10 mg/kg, iv administered 3 times per week measured 3 times per week starting at day 12 by hematoxylin and eosin staining based assay relative to control; assay type: functional; design: scale not given: the % may be the effect or the level left; how it was run: as §1
MDA-MB-231 [4] = assay: Antitumor activity against human MDA-MB-231 cells xenografted in mouse assessed as tumor growth inhibition at 10 mg/kg, iv administered 3 times per week measured 3 times per week starting at day 12; assay type: functional, organism-based; how it was run: as §1
[5] = biological target: T1, Tyrosine-protein kinase receptor UFO (Homo sapiens, UniProt P30530); assay: Inhibition of AXL (unknown origin) phosphorylation after 1 hr by ELISA
T1 sequence (P30530 whole entry): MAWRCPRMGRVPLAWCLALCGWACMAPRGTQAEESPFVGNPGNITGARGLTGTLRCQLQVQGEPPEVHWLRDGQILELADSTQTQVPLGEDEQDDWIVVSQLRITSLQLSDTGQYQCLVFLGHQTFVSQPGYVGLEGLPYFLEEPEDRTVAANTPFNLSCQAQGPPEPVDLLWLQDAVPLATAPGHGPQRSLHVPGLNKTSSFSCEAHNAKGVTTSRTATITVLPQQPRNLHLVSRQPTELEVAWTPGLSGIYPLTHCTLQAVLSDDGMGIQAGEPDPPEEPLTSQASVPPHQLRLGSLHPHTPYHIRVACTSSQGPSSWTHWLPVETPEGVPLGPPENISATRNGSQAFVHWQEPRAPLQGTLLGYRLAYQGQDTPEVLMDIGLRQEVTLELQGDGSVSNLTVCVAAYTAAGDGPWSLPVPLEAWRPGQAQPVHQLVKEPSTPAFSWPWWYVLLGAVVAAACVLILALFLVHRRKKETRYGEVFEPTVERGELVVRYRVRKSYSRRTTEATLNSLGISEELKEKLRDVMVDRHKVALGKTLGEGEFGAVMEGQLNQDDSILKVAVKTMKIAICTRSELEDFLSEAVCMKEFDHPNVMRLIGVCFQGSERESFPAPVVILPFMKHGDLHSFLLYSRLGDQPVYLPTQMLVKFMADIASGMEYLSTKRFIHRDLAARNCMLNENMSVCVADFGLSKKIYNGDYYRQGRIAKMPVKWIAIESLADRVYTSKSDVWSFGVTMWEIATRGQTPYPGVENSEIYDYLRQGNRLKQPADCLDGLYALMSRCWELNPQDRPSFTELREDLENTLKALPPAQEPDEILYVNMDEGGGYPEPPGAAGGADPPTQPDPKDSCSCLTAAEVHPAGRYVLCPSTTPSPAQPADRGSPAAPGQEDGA

[6] = biological target: T1, Tyrosine-protein kinase receptor UFO; assay: Inhibition of AXL (unknown origin)
[7] = biological target: Tyrosine-protein kinase Blk (Homo sapiens) (UniProt P51451); assay: Binding affinity to wild-type human partial length BLK (G211 to L503 residues) expressed in bacterial expression system assessed as residual binding level at 5 umol/L by Kinomescan method
Chain of Tyrosine-protein kinase Blk (Homo sapiens) (P51451 2-505 limits assumed): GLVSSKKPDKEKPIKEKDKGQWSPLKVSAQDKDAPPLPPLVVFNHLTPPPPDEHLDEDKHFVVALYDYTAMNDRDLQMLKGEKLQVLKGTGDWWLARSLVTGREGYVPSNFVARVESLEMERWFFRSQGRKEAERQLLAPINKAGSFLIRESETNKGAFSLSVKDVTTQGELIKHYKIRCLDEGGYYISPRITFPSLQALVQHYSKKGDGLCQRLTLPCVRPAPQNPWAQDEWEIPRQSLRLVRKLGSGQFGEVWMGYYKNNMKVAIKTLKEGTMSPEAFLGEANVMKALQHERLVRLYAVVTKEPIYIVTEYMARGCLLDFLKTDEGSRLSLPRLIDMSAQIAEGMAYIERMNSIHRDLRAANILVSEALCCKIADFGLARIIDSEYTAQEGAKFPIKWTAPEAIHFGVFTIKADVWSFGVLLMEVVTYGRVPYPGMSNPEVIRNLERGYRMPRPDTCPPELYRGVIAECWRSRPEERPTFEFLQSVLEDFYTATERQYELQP

[8] = biological target: Macrophage colony-stimulating factor 1 receptor (Homo sapiens) (UniProt P07333); assay: Binding affinity to wild-type human partial length CSF1R (I564 to S939 residues) expressed in bacterial expression system assessed as residual binding level at 5 umol/L by Kinomescan method
[9] = biological target: T2, Epidermal growth factor receptor (Homo sapiens, UniProt P00533); assay: Inhibition of wild type EGFR (unknown origin)
T2 sequence (P00533 whole entry, the tested form may be a part): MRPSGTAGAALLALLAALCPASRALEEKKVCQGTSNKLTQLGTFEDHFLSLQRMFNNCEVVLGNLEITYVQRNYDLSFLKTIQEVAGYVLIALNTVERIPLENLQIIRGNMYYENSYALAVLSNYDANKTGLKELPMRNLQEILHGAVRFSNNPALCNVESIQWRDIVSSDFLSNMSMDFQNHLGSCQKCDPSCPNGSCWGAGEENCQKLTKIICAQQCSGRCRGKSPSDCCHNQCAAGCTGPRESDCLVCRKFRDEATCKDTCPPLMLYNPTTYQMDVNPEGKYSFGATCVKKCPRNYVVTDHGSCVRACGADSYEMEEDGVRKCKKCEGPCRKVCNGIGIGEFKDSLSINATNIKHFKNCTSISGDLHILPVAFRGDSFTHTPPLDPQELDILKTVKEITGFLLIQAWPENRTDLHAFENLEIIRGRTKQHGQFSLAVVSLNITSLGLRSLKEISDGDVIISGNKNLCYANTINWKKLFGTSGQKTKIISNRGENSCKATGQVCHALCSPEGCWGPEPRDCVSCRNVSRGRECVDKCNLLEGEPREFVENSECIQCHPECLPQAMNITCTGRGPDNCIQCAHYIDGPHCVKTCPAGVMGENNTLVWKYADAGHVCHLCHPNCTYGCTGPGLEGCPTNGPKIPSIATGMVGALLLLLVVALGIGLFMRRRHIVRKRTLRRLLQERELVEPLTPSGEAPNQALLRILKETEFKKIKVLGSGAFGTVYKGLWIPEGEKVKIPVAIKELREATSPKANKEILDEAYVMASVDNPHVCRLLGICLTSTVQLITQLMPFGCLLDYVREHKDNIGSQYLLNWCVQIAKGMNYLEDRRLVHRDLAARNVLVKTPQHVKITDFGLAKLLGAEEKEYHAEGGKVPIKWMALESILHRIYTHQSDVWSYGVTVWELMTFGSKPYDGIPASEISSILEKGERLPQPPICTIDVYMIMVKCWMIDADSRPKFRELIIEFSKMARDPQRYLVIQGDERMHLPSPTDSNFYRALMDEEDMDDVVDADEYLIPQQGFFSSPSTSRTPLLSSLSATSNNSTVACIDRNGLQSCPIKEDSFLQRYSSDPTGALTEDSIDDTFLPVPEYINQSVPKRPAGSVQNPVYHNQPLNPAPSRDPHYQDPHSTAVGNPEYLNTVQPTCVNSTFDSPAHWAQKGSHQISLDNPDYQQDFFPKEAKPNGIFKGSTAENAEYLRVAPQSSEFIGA

[10] = biological target: Platelet-derived growth factor receptor alpha (Homo sapiens) (UniProt P16234); assay: Binding affinity to wild-type human partial length PDGFRA (V575 to D1002 residues) expressed in mammalian expression system assessed as residual binding level at 5 umol/L by Kinomescan method
[11] = biological target: Tyrosine-protein kinase ABL1 (Homo sapiens) (UniProt P00519); assay: Binding affinity to wild-type human phosphorylated ABL1 (S229 to K512 residues) expressed in mammalian expression system assessed as residual binding level at 5 umol/L by Kinomescan method
[12] = biological target: Platelet-derived growth factor receptor beta (Homo sapiens) (UniProt P09619); assay: Binding affinity to wild-type human partial length PDGFRB (V582 to Y1009 residues) expressed in bacterial expression system assessed as residual binding level at 5 umol/L by Kinomescan method
[13] = biological target: Epithelial discoidin domain-containing receptor 1 (Homo sapiens) (UniProt Q08345); assay: Binding affinity to wild-type human partial length DDR1 (R565 to V876 residues) expressed in bacterial expression system assessed as residual binding level at 5 umol/L by Kinomescan method
[14] = biological target: Protein-tyrosine kinase 6 (Homo sapiens) (UniProt Q13882); assay: Binding affinity to wild-type human partial length BRK (L166 to T451 residues) expressed in bacterial expression system assessed as residual binding level at 5 umol/L by Kinomescan method
Chain of Protein-tyrosine kinase 6 (Homo sapiens) (Q13882 whole entry, looked up, the tested form may be a part): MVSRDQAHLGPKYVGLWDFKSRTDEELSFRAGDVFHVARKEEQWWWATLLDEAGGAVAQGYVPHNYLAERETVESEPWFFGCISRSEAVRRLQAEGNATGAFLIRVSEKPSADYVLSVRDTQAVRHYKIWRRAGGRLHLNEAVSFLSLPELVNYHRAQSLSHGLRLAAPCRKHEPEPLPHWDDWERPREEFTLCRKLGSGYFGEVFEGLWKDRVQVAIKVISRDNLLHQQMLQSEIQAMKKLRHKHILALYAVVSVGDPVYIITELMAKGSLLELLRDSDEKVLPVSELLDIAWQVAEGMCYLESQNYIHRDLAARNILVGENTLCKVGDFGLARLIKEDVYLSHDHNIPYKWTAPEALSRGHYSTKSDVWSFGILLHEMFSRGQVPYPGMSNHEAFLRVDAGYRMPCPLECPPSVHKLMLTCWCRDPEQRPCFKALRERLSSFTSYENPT

[15] = biological target: Receptor-interacting serine/threonine-protein kinase 2 (Homo sapiens, UniProt O43353); assay: Binding affinity to wild-type human partial length RIPK2 (M1 to K310 residues) expressed in bacterial expression system assessed as residual binding level at 5 umol/L by Kinomescan method
[16] = biological target: T2, Epidermal growth factor receptor; assay: Binding affinity to wild-type human partial length EGFR (R669 to V1011 residues) expressed in bacterial expression system assessed as residual binding level at 5 umol/L by Kinomescan method
[17] = biological target: T3, Hepatocyte growth factor receptor (Homo sapiens, UniProt P08581); assay: Inhibition of c-MET (unknown origin)
T3 sequence (P08581 whole entry): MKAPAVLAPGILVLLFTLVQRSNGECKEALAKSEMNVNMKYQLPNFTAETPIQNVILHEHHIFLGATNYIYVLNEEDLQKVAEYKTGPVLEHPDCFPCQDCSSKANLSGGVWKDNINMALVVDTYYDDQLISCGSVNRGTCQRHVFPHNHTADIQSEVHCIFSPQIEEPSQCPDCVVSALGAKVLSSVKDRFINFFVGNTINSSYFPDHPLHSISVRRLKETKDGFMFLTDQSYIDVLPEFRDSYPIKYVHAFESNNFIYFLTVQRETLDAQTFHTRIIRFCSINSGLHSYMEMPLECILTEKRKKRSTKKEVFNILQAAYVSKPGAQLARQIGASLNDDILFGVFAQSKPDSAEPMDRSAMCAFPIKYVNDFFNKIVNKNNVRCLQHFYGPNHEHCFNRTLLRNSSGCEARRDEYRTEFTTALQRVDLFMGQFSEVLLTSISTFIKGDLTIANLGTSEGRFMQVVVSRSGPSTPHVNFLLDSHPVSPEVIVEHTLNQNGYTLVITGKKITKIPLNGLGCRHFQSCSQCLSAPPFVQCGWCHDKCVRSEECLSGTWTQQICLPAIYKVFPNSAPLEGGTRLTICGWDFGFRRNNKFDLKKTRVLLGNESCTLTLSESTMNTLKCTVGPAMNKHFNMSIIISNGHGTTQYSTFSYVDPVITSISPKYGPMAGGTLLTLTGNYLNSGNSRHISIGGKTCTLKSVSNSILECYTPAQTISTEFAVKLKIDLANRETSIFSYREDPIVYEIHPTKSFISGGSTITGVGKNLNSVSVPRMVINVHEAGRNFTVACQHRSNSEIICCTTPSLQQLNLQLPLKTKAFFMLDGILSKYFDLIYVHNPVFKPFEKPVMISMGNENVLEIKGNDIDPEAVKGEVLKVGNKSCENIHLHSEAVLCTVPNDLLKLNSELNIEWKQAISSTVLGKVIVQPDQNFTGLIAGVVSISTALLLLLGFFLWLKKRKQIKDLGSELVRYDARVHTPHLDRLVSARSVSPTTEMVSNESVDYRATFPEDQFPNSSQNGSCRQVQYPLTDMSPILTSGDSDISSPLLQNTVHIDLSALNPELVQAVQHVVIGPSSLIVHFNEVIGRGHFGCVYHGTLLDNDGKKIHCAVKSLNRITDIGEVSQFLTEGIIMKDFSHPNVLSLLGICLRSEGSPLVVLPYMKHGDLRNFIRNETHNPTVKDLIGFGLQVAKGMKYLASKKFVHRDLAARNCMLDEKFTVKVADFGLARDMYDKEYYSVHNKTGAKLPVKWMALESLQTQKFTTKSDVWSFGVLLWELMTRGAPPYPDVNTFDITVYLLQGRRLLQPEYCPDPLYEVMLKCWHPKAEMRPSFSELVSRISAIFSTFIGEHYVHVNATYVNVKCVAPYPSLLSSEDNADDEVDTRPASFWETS

[18] = Ratio of IC50 for antimigratory activity against human MDA-MB-231 cells after 3.5 hrs by microscopy based Boyden chamber assay to IC50 for inhibition of AXL (unknown origin)
[19] = biological target: Mast/stem cell growth factor receptor Kit (Homo sapiens) (UniProt P10721); assay: Binding affinity to wild type human partial length c-KIT (I571 to D952 residues) expressed in bacterial expression system assessed as residual binding level at 5 umol/L by Kinomescan method
[20] = biological target: T4, Proto-oncogene tyrosine-protein kinase Src (Homo sapiens, UniProt P12931); assay: Inhibition of SRC (unknown origin)
T4 sequence (P12931 2-536 limits assumed): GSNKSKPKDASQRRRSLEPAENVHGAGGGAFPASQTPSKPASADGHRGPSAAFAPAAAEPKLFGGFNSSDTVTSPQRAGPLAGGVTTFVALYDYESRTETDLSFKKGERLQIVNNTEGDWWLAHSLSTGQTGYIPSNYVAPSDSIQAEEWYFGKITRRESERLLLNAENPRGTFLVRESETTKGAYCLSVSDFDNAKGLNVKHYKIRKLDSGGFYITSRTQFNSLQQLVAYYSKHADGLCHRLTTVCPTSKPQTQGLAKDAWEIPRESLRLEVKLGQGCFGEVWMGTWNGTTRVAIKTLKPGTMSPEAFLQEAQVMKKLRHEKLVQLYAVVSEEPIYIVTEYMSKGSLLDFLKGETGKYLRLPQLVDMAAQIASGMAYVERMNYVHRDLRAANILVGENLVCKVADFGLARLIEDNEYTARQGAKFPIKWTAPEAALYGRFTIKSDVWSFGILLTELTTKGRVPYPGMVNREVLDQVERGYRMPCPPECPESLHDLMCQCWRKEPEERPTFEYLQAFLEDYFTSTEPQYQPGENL

[21] = biological target: T4, Proto-oncogene tyrosine-protein kinase Src; assay: Binding affinity to wild-type human partial length SRC (L240 to L536 residues) expressed in bacterial expression system assessed as residual binding level at 5 umol/L by Kinomescan method
[22] = biological target: T3, Hepatocyte growth factor receptor; assay: Binding affinity to wild type human partial length c-MET (D1010 to S1367 residues) expressed in bacterial expression system assessed as residual binding level at 5 umol/L by Kinomescan method
[23] = biological target: Tyrosine-protein kinase Lck (Homo sapiens) (UniProt P06239); assay: Binding affinity to wild-type human partial length LCK (R207 to P509 residues) expressed in bacterial expression system assessed as residual binding level at 5 umol/L by Kinomescan method
[24] = biological target: Serine/threonine-protein kinase 10 (Homo sapiens, UniProt O94804); assay: Binding affinity to wild-type human partial length LOK (E16 to V314 residues) expressed in bacterial expression system assessed as residual binding level at 5 umol/L by Kinomescan method
Chain of Serine/threonine-protein kinase 10 (O94804 whole entry, looked up, the tested form may be a part): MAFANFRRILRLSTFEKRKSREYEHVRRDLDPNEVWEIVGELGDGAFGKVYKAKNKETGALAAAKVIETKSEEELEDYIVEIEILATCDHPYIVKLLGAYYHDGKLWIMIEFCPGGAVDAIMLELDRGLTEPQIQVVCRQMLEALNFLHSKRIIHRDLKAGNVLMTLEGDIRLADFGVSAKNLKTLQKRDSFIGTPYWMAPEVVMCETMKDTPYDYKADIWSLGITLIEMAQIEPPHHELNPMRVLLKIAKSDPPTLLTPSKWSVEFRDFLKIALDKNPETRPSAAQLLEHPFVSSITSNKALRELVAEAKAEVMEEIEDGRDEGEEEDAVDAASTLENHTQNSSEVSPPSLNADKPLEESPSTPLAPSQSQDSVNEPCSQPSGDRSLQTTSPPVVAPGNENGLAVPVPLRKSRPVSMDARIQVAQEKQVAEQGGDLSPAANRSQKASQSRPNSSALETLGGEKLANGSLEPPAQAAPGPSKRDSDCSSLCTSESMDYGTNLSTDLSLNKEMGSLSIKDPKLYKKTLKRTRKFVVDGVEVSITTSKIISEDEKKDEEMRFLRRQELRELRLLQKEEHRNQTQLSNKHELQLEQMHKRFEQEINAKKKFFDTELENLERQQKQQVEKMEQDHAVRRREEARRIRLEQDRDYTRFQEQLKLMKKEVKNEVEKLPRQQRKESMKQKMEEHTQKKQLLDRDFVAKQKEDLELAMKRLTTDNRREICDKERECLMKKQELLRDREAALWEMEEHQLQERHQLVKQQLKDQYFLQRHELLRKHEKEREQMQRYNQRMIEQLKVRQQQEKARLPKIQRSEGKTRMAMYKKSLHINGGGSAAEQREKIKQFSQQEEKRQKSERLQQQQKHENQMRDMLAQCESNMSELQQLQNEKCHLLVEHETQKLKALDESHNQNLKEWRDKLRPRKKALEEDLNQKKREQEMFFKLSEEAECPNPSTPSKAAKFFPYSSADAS

[25] = biological target: Tyrosine-protein kinase receptor UFO (Homo sapiens) (UniProt P30530); assay: Binding affinity to wild-type human partial length AXL (R497 to Y821 residues) expressed in bacterial expression system assessed as residual binding level at 5 umol/L by Kinomescan method
[26] = Selectivity ratio of compound effect for anti-invasive activity against human MDA-MB-231 cells to IC50 for AXL (unknown origin) phosphorylation
MDA-MB-231 [27] = assay: Antimigratory activity against human MDA-MB-231 cells assessed as inhibition of large cell aggregate formation after 5 hrs by matrigel assay; assay type: functional, cell-based; conditions: MDA-MB-231, 5 h
How it was run: (§2)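 MDA-MB-231 cells (7000/well) seeded on polymerized 3 mg/mL Matrigel (set ≥16 h at 37°C) in serum-free medium; inhibitor added at seeding, aggregates forming over 5 h.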

MDA-MB-231 [28] = assay: Antimigratory activity against human MDA-MB-231 cells after 3.5 hrs by microscopy based Boyden chamber assay; assay type: functional, cell-based; conditions: MDA-MB-231, 3.5 h
How it was run: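 Modified Boyden chamber: MDA-MB-231 cells plated in 0.1% FCS medium, migrating through 8 µm pore membrane toward 1% FCS chemoattractant for 3.5 h; transmigrated cells counted microscopically in at least 5 random fields per well.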

MDA-MB-231 [29] = assay: Anti-invasive activity against human MDA-MB-231 cells up to 3 uM after 5 hrs by matrigel assay; assay type: functional, cell-based; how it was run: as §2

Compound: CC(=O)O[C@H]1C(=O)[C@@]2(C)[C@H]([C@H](OC(=O)c3ccccc3)[C@]3(O)C[C@H](OC(=O)[C@H](O)[C@@H](NC(=O)c4ccccc4)c4ccccc4)C(C)=C1C3(C)C)[C@]1(OC(C)=O)CO[C@@H]1C[C@@H]2O [PACLITAXEL]
Activity (MDA-MB-231 [1]): inactive
Activity [2]: Toxic
Activity (MDA-MB-231 [3]): 54.3%
TGI (MDA-MB-231 [4]): Active

Compound: COc1cc2c(Oc3ccc(NS(=O)(=O)c4cc(F)ccc4F)cc3F)ccnc2cc1OCC(=O)N(C)C
IC50 [5]: > 1000 nM

Compound: COc1cc2nccc(Oc3ccc(NS(=O)(=O)c4c(F)cccc4F)c(F)c3)c2cc1OC
IC50 [5]: > 1000 nM

Compound: COc1cc2nccc(Oc3ccc(NS(=O)(=O)c4ccc(F)c(Cl)c4)c(F)c3)c2cc1OC
IC50 [5]: > 1000 nM

Compound: COc1cc2c(Oc3ccc(NS(=O)(=O)c4ccccc4C(F)(F)F)cc3F)ccnc2cc1OCCCN1CCC(C)CC1
IC50 [6]: 46 nM
Activity [7]: Active
Activity [8]: Active
IC50 [9]: 592 nM
Activity [10]: Active
Activity [11]: Active
Activity [12]: Active
Activity [13]: Active
Activity [14]: Active
Activity [15]: Active
Activity [16]: Active
IC50 [17]: 609 nM
Ratio IC50 [18]: >50
Activity [19]: Active
IC50 [20]: 1720 nM
Activity [21]: Active
Activity [22]: Active
Activity [23]: Active
Activity [24]: Active
Activity [25]: Active

Second part, led by results:

IC50 [6]: 21 nM
Activity [7]: Active
Activity [8]: Active
IC50 [9]: 650 nM
IC50 [5]: 21 nM
Activity [10]: Active
Activity [11]: Active
Activity [12]: Active
Activity [13]: Active
Activity [14]: Active
Activity [15]: Active
Activity [16]: Active
IC50 [17]: 338 nM
Activity [19]: Active
IC50 [20]: 995 nM
Activity [21]: Active
Activity [22]: Active
Activity [23]: Active
Activity [24]: Active
Activity [25]: Active
Compound: COc1cc2c(Oc3ccc(NS(=O)(=O)c4ccccc4C(F)(F)F)cc3F)ccnc2cc1OCCCN1CCOCC1
Ratio IC50 [18]: >50

IC50 [6]: 51 nM
IC50 [9]: 3080 nM
IC50 [5]: 51 nM
IC50 (MDA-MB-231 [27]): 103 nM
IC50 (MDA-MB-231 [28]): 4300 nM
IC50 [17]: 1540 nM
IC50 [20]: 1950 nM
Compound: COc1cc2c(Oc3ccc(NS(=O)(=O)c4ccccc4OC(F)(F)F)cc3F)ccnc2cc1OCCCN1CCN(C)CC1
Selectivity ratio [26]: 2 - 6
inhibition (MDA-MB-231 [29]): Active
Ratio IC50 [18]: >50

— ChEMBL document CHEMBL4371006, “Discovery of N-[4-(Quinolin-4-yloxy)phenyl]benzenesulfonamides as Novel AXL Kinase Inhibitors” (J Med Chem, 2018)
